ChEMBL document CHEMBL1126777, “Mono- and bis(aminomethyl)phenylacetic acid esters as short-acting antiarrhythmic agents. 2” (J Med Chem, 1993)

Columns and labels:
[1] = In vitro determination of human blood elimination half-life; assay type: ADME; conditions: whole blood
Cavia porcellus [2] = species: Cavia porcellus; assay: Dose required to convert acetylstrophanthidin-induced arrhythmia in guinea pig right atria to normal sinus rhythm (number of tissues converted to NSR/number of tissues tested=3/5); assay type: functional
Cavia porcellus [3] = species: Cavia porcellus; assay: Dose required to convert acetylstrophanthidin-induced arrhythmia in guinea pig right atria to normal sinus rhythm (number of tissues converted to NSR/number of tissues tested=1/4); assay type: functional
Cavia porcellus [4] = species: Cavia porcellus; assay: Dose required to convert acetylstrophanthidin-induced arrhythmia in guinea pig right atria to normal sinus rhythm (number of tissues converted to NSR/number of tissues tested=5/5); assay type: functional
Cavia porcellus [5] = species: Cavia porcellus; assay: Dose required to convert acetylstrophanthidin-induced arrhythmia in guinea pig right atria to normal sinus rhythm (number of tissues converted to NSR/number of tissues tested=4/4); assay type: functional
Cavia porcellus [6] = species: Cavia porcellus; assay: Dose required to convert acetylstrophanthidin-induced arrhythmia in guinea pig right atria to normal sinus rhythm (number of tissues converted to NSR/number of tissues tested=6/6); assay type: functional
[7] = Distribution coefficient was determined; assay type: physicochemical; conditions: octanol/water
Summary of the method: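 Octanol and 0.1 M phosphate buffer at pH 7.4 were pre-saturated with each other by shaking for 16 h. About 5 mg of compound was dissolved in 10 mL buffer. A 5-mL portion was shaken with 5 mL octanol and centrifuged for 5 min. Absorbance of the aqueous phase at 280 nm was read before and after partitioning, diluted to 0.4–0.9. DC = (initial − final)/final, each × dilution factor; mean of two determinations.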

[8] = In vitro determination of human blood elimination half-life; not determined because more than 90% of the drug was metabolized in min; assay type: ADME; conditions: whole blood
Cavia porcellus [9] = species: Cavia porcellus; assay: Dose required to convert acetylstrophanthidin-induced arrhythmia in guinea pig right atria to normal sinus rhythm (number of tissues converted to NSR/number of tissues tested=3/3); assay type: functional
Cavia porcellus [10] = species: Cavia porcellus; assay: Dose required to convert acetylstrophanthidin-induced arrhythmia in guinea pig right atria to normal sinus rhythm (number of tissues converted to NSR/number of tissues tested=1/3); assay type: functional
Canis familiaris [11] = assay: In vivo determination of antiarrhythmic activity as the dose required for the production of 80% normal sinus beats in Harris dog; assay type: functional; conditions: Canis lupus familiaris, Heart
Summary of the method: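 Harris dog arrhythmia model with intravenous infusion at 150, 225 or 300 µg/kg/min depending on agent. Effective dose is the cumulative administered dose (mg/kg) giving 80% normal sinus beats; number of animals given.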

Canis familiaris [12] = assay: In vivo determination of antiarrhythmic activity as the dose required for the production of 50% normal sinus beats in ouabain dog; assay type: functional; conditions: Canis lupus familiaris, Heart
Summary of the method: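 Dogs with ouabain-induced arrhythmia received the agent by intravenous infusion at 500 µg/kg/min. ED50 is the cumulative administered dose (mg/kg) at which 50% of beats were normal sinus beats; number of animals given.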

Cavia porcellus [13] = species: Cavia porcellus; assay: Dose required to convert acetylstrophanthidin-induced arrhythmia in guinea pig right atria to normal sinus rhythm (number of tissues converted to NSR/number of tissues tested=2/4); assay type: functional
Cavia porcellus [14] = species: Cavia porcellus; assay: Dose required to convert acetylstrophanthidin-induced arrhythmia in guinea pig right atria to normal sinus rhythm (number of tissues converted to NSR/number of tissues tested=3/4); assay type: functional
Cavia porcellus [15] = species: Cavia porcellus; assay: Dose required to convert acetylstrophanthidin-induced arrhythmia in guinea pig right atria to normal sinus rhythm (number of tissues converted to NSR/number of tissues tested=8/8); assay type: functional

Row | Compound | half-life [1] [min] | ED (Cavia porcellus [5]) [µg/mL] | DC [7] | further results
1 | O=C(Cc1cc(CN2CCCC2)c(O)c(CN2CCCC2)c1)OCCN1C(=O)c2ccccc2C1=O | 3.8 |  |  | ED (Cavia porcellus [2]): 23.3 µg/mL
2 | O=C(Cc1cc(CN2CCCC2)c(O)c(CN2CCCC2)c1)OCC1CCCO1 (configuration not stated) | 3.5 |  |  | ED (Cavia porcellus [3]): 40 µg/mL
3 | O=C(Cc1cc(CN2CCCC2)c(O)c(CN2CCCC2)c1)OCc1ccco1 | 2.5 |  |  | ED (Cavia porcellus [4]): 29.4 µg/mL
4 | O=C(Cc1cc(CN2CCCC2)c(O)c(CN2CCCC2)c1)OCc1ccc([N+](=O)[O-])cc1 | 6.2 | 5.2 |  | 
5 | O=C(Cc1cc(CN2CCCC2)c(O)c(CN2CCCC2)c1)OCCOc1ccccc1 | 2.5 | 16.2 |  | 
6 | O=C(Cc1cc(CN2CCCC2)c(O)c(CN2CCCC2)c1)OCc1ccoc1 | 10.1 |  |  | ED (Cavia porcellus [6]): 27.5 µg/mL
7 | CN1CCN(Cc2cc(CC(=O)OCC3COc4ccccc4O3)ccc2O)CC1 (configuration not stated) |  | 2.5 | 24 | 
8 | O=C(Cc1ccc(O)c(CN2CCN(CC(=O)N3CCCC3)CC2)c1)OCC1COc2ccccc2O1 (configuration not stated) | < 1 | 22.5 | 7.1 | 
9 | O=C(Cc1ccc(O)c(CN2CCCC2)c1)OCC1COc2ccccc2O1 (configuration not stated) |  | 1.2 | 36.3 | half-life [8]: < 1 min
10 | O=C(Cc1cc(CN2CCCC2)c(O)c(CN2CCCC2)c1)OCCc1ccccc1 | 16.8 | 2.8 |  | 
11 | O=C(Cc1ccc(O)c(CN2CCC(N3CCCCC3)CC2)c1)OCC1COc2ccccc2O1 (configuration not stated) | < 1 |  | 9.6 | ED (Cavia porcellus [9]): 8.3 µg/mL
12 | O=C(Cc1ccc(CN2CCCC2)cc1)OCC1COc2ccccc2O1 (configuration not stated) | < 1 | 10 | 22.1 | 
13 | O=C(Cc1cc(CN2CCCC2)c(O)c(CN2CCCC2)c1)OCC1CCCCO1 (configuration not stated) | 3.3 |  |  | ED (Cavia porcellus [10]): 20 µg/mL
14 | O=C(Cc1cc(CN2CCCC2)c(O)c(CN2CCCC2)c1)OCC1COc2ccccc2O1 (configuration not stated) | 7.1 |  | 2.62 | ED50 (Canis familiaris [11]): 14 mg/kg; ED (Cavia porcellus [4]): 7.3 µg/mL; ED50 (Canis familiaris [12]): 4.8 mg/kg
15 | O=C(Cc1cc(CN2CCCC2)c(O)c(CN2CCCC2)c1)OCCc1ccsc1 | 34.8 | 6.2 |  | 
16 | O=C(Cc1cc(CN2CCCC2)c(O)c(CN2CCCC2)c1)OCC1CCc2ccccc2C1 (configuration not stated) | 2.3 |  |  | ED (Cavia porcellus [13]): 6 µg/mL
17 | O=C(Cc1cc(CN2CCCC2)c(O)c(CN2CCCC2)c1)OCCc1cccs1 | 35.9 | 3 |  | 
18 | O=C(Cc1cc(CN2CCCC2)c(O)c(CN2CCCC2)c1)OCc1ccc2c(c1)OCO2 | 9.2 |  |  | ED (Cavia porcellus [14]): 10.7 µg/mL
19 | O=C(Cc1cc(CN2CCCC2)c(O)c(CN2CCCC2)c1)OCc1c(F)c(F)c(F)c(F)c1F | 11 | 7.5 |  | 
20 | O=C(Cc1cccc(CN2CCCC2)c1)OCC1COc2ccccc2O1 (configuration not stated) | < 1 |  | 39.5 | ED (Cavia porcellus [15]): 6.9 µg/mL
21 | COc1ccc2c(COC(=O)Cc3cc(CN4CCCC4)c(O)c(CN4CCCC4)c3)cc(=O)oc2c1 |  |  |  | ED (Cavia porcellus [9]): 11.7 µg/mL
22 | O=C(Cc1cc(CN2CCCC2)c(O)c(CN2CCCC2)c1)OCc1cccs1 | 3.5 | 5.5 | 0.73 | ED50 (Canis familiaris [11]): 10.5 mg/kg; ED50 (Canis familiaris [12]): 3.8 mg/kg
23 | CCN(CC)CC(=O)Nc1c(C)cccc1C [LIDOCAINE] |  |  | 19.2 | ED50 (Canis familiaris [11]): 37.5 mg/kg; ED50 (Canis familiaris [12]): 8.8 mg/kg
